# Assay results: ChEMBL document CHEMBL4622923, “Discovery of 4-Phenylpiperidine-2-Carboxamide Analogues as Serotonin 5-HT2C Receptor-Positive Allosteric Modulators with Enhanced Drug-like Properties” (J Med Chem, 2020)
# Columns and labels:
# [1] = biological target: Sodium-dependent serotonin transporter (Homo sapiens) (UniProt P31645); assay: Displacement of [3H]-citalopram from human SERT stably expressed in HEK cell membranes at 10 uM incubated for 90 mins under dark condition by scintillation counting analysis relative to control
# [2] = biological target: D(1B) dopamine receptor (Homo sapiens) (UniProt P21918); assay: Displacement of [3H]-SCH23390 from human dopamine D5 receptor expressed in HEKT cell membranes at 10 uM incubated for 90 mins under dark condition by scintillation counting analysis relative to control
# [3] = biological target: D(4) dopamine receptor (Homo sapiens) (UniProt P21917); assay: Displacement of [3H]-N-methylspiperone from human dopamine D4 receptor stably expressed in HEK cell membranes at 10 uM incubated for 90 mins under dark condition by scintillation counting analysis relative to control
# [4] = biological target: D(2) dopamine receptor (Homo sapiens) (UniProt P14416); assay: Displacement of [3H]-N-methylspiperone from human dopamine D2 receptor at 10 uM incubated for 90 mins under dark condition by scintillation counting analysis relative to control
# [5] = biological target: 5-hydroxytryptamine receptor 5A (Homo sapiens) (UniProt P47898); assay: Displacement of [3H]-LSD from human 5HT5A expressed in Flp-In-CHO cell membranes at 10 uM incubated for 90 mins under dark condition by scintillation counting analysis relative to control
# 5-HT2B receptor = 5-HT2B receptor (Homo sapiens, UniProt P41595); assay: Displacement of [3H]-LSD from human 5HT2B stably expressed in HEK cell membranes at 10 uM incubated for 90 mins under dark condition by scintillation counting analysis relative to control; settings: membranes of HEK cells stably expressing human 5HT2B, probe [3H]-LSD
# [6] = biological target: 5-hydroxytryptamine receptor 1B (Homo sapiens) (UniProt P28222); assay: Displacement of [3H]-GR125743 from human 5HT1B stably expressed in HEK cell membranes at 10 uM incubated for 90 mins under dark condition by scintillation counting analysis relative to control
# [7] = biological target: Alpha-2C adrenergic receptor (Homo sapiens) (UniProt P18825); assay: Displacement of [3H]-rauwolscine from human adrenergic alpha2C receptor stably expressed in MDCK cell membranes at 10 uM incubated for 90 mins under dark condition by scintillation counting analysis relative to control
# [8] = biological target: Beta-1 adrenergic receptor (Homo sapiens) (UniProt P08588); assay: Displacement of [125I]-pindolol from human beta1 adrenergic receptor expressed in CHO FLp-In cell membranes at 10 uM incubated for 90 mins under dark condition by scintillation counting analysis relative to control
# [9] = biological target: Delta-type opioid receptor (Homo sapiens) (UniProt P41143); assay: Displacement of [3H]-DADLE from human delta opioid receptor stably expressed in HEK cell membranes at 10 uM incubated for 90 mins under dark condition by scintillation counting analysis relative to control
# [10] = biological target: Kappa-type opioid receptor (Homo sapiens) (UniProt P41145); assay: Displacement of [3H]-U69593 from kappa opioid receptor (unknown origin) at 10 uM incubated for 90 mins under dark condition by scintillation counting analysis relative to control
# [11] = biological target: Sodium-dependent noradrenaline transporter (Homo sapiens, UniProt P23975); assay: Displacement of [3H]-nisoxetine from human NET stably expressed in HEK cell membranes incubated for 90 mins under dark condition by scintillation counting analysis
# Method in brief: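 Radioligand competition isotherms for human NET; IC50 from non-linear regression, converted to Ki via the Cheng-Prusoff equation; Ki averaged over repeated experiments.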
# CYP1A2 = CYP1A2 (Homo sapiens, UniProt P05177); assay: Inhibition of CYP1A2 (unknown origin) at 10 uM relative to control; format: ADME
# Method in brief: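 Each CYP isoform inhibition assay run with test compound at 10 µM; reported as percent inhibition.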
# [12] = Kinetic solubility of the compound in PBS at pH 7.4 measured after 2 hrs; format: physicochemical; settings: buffer, pH 7.4, 2 h
# [13] = Apparent permeability across apical to basolateral side in MDCK-MDR1 cells; format: ADME, cell-based, Canis lupus familiaris; settings: dog
# [14] = Apparent permeability across basolateral to apical side in MDCK-MDR1 cells; format: ADME, cell-based, Canis lupus familiaris; settings: dog
# [15] = Clearance in Sprague-Dawley rat at 20 mg/kg, po; format: ADME, organism-based; settings: in vivo
# Method in brief: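 Male Sprague-Dawley rats (200–250 g, n = 3/group) dosed po at 20 mg/kg in 10% DMSO:90% HP-β-CD. Retro-orbital blood taken from 0.25 to 24 h. Noncompartmental analysis; mean ± SEM.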
# [16] = Volume of distribution at steady state in Sprague-Dawley rat at 10 mg/kg, iv; format: ADME, organism-based; settings: in vivo
# Method in brief: (§1)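 Male Sprague-Dawley rats, 200–250 g, n = 3/group, randomly assigned; dosed 10 mg/kg iv or 20 mg/kg po in 10% DMSO:90% HP-β-CD. Retro-orbital blood sampled predose and 0.08 (iv only), 0.25, 0.5, 1, 2, 4, 8, 24 h. Noncompartmental analysis; Cmax read directly from plasma concentration–time plot; mean ± SEM.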
# [17] = Volume of distribution at steady state in Sprague-Dawley rat at 20 mg/kg, po; format: ADME, organism-based; settings: in vivo; method in brief: as §1
# [18] = Oral bioavailability in Sprague-Dawley rat at 20 mg/kg; format: ADME, organism-based; settings: in vivo; method in brief: as §1
# [19] = Ratio of drug level in brain to plasma in Sprague-Dawley rat at 10 mg/kg, iv after 0.25 hrs; format: ADME, organism-based
# Method in brief: (§2)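 Male Sprague-Dawley rats, n = 3/group, given 10 mg/kg iv in 10% DMSO:90% HP-β-CD. Brain and plasma collected at 0.25 and 1 h after dosing. Brain concentration (ng/g) divided by plasma concentration (ng/mL); mean ± SEM.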
# [20] = Ratio of drug level in brain to plasma in Sprague-Dawley rat at 10 mg/kg, iv after 1 hr; format: ADME, organism-based; method in brief: as §2
# 5-HT2A receptor = 5-HT2A receptor (Homo sapiens, UniProt P28223); assay: Positive allosteric modulation of human 5HT2AR expressed in CHO cells assessed as increase in 5-HT induced intracellular calcium release at 1 nM preincubated for 15 mins followed by 5-HT addition and measured at 1 secs interval for 360 secs by calcium 4 dye based FLIPR assay relative to 5-HT; format: cell-based; settings: CHO cells expressing human 5HT2AR
# Method in brief: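 CHO cells stably expressing human 5-HT2AR, serum-starved 3 h, then loaded with Calcium 4 dye plus 2.5 mM probenecid in HBSS (no Ca/Mg, pH 7.4) for 60 min at 37°C and 15 min at room temperature. Test compound added 15 min before 5-HT (10 pM-10 μM). FLIPR fluorescence read every 1 s for 360 s after 5-HT. Emax from 4-parameter fit, normalized to 5-HT maximum.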
# Rattus norvegicus [21] = assay: Potentiation of WAY163909-induced neurobiological activity in Sprague-Dawley rat assessed as increase in number of rat choosing WAY163909 associated lever at 1 mg/kg, ip treated 15 mins prior to WAY163909 addition and measured after 15 mins by drug discrimination test (reference value: 53%); format: functional
# Rattus norvegicus [22] = assay: Potentiation of WAY163909-induced neurobiological activity in Sprague-Dawley rat assessed as increase in number of rat choosing WAY163909 associated lever at 2 mg/kg, ip treated 15 mins prior to WAY163909 addition and measured after 15 mins by drug discrimination test (reference value: 53%); format: functional
# 5-hydroxytryptamine receptor 1B (Homo sapiens), sequence (P28222 whole entry): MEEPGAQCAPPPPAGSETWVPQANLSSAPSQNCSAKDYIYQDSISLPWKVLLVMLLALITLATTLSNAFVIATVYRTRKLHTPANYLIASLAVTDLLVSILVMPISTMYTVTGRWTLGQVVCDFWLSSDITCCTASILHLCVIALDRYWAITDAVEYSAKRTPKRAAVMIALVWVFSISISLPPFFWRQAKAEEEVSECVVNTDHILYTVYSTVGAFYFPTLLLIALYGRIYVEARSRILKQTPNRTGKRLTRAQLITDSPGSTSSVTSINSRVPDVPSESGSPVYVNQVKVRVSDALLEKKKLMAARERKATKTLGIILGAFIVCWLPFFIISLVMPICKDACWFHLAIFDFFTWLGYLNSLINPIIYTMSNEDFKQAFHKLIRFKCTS
# CYP1A2, sequence (P05177 whole entry, canonical isoform): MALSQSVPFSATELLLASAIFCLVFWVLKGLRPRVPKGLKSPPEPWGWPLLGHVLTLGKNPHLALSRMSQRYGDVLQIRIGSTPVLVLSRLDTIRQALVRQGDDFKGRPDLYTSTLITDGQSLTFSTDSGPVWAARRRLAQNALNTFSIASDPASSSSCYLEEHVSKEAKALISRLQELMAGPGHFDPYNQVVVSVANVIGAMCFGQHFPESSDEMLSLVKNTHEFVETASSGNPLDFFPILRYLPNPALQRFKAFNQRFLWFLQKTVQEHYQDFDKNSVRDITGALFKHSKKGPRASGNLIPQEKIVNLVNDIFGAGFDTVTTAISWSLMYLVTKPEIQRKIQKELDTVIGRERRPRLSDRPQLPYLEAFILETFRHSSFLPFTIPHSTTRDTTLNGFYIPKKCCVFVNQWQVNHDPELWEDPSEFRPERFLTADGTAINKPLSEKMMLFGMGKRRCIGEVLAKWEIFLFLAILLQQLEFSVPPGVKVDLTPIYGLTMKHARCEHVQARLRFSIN
# Sodium-dependent serotonin transporter (Homo sapiens), sequence (P31645 whole entry, looked up): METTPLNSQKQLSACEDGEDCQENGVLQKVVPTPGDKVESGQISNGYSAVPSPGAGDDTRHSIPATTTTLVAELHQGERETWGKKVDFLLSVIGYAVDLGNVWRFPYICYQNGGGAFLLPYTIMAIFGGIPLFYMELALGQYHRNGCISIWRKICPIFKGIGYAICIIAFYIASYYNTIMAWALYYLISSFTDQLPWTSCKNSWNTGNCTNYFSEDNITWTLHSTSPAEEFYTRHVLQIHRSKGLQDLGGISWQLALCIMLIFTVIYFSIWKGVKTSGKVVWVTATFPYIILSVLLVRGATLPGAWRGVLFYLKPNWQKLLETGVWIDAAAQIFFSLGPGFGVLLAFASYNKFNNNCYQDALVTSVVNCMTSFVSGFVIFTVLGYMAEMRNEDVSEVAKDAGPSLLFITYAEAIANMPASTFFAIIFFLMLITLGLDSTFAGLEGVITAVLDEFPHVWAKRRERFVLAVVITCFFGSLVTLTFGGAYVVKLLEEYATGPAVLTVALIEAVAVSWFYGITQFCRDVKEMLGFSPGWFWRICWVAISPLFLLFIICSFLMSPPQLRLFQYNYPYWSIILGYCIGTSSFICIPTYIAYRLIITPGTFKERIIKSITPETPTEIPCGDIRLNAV
# Sodium-dependent noradrenaline transporter, sequence (P23975 whole entry): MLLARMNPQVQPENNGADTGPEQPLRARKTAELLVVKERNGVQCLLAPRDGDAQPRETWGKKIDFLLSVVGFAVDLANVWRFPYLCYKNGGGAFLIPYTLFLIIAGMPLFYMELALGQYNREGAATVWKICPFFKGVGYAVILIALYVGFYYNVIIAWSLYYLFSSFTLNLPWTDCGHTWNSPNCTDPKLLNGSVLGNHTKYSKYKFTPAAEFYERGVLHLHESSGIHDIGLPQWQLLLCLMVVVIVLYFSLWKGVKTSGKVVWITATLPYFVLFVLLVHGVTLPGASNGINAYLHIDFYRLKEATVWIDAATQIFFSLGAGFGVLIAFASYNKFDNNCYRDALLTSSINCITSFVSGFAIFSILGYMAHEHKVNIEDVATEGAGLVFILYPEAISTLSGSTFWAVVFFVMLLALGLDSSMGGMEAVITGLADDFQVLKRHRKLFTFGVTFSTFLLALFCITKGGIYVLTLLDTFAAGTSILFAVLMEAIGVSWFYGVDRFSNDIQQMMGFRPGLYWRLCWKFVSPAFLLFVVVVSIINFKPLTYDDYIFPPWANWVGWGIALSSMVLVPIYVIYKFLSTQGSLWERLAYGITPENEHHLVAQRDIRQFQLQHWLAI
# Kappa-type opioid receptor (Homo sapiens), sequence (P41145 whole entry): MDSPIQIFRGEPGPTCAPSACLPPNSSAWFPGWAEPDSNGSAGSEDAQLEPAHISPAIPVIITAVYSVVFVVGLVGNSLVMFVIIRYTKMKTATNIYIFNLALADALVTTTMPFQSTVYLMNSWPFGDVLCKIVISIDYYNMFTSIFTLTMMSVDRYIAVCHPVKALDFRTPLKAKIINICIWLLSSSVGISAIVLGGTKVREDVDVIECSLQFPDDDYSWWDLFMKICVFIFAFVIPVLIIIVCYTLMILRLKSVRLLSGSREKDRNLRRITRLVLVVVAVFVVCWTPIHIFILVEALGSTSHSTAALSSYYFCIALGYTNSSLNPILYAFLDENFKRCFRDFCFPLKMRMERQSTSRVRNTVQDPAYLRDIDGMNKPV
# 5-HT2B receptor, sequence (P41595 whole entry): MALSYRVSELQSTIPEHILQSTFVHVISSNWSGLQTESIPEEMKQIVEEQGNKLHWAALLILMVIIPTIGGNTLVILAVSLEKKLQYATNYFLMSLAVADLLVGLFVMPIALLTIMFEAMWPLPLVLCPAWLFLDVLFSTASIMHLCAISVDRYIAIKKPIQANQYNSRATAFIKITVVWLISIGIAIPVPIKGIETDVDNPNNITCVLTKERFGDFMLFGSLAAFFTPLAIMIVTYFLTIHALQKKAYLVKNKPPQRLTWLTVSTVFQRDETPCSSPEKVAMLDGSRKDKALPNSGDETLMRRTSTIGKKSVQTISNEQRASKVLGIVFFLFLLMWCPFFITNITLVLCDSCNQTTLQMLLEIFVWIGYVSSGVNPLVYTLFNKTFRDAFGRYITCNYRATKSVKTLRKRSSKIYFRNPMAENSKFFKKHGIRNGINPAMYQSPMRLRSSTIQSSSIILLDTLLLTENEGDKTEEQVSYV
# 5-hydroxytryptamine receptor 5A (Homo sapiens), sequence (P47898 whole entry): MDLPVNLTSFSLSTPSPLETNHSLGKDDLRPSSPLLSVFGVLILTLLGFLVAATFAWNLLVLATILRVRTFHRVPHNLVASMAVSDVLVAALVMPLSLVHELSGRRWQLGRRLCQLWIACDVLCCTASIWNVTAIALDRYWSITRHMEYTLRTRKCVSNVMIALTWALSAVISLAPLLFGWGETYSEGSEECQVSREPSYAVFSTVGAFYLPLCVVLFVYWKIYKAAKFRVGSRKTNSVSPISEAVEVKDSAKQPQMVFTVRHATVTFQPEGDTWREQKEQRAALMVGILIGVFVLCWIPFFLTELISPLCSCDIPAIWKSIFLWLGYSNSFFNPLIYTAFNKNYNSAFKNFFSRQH
# D(2) dopamine receptor (Homo sapiens), sequence (P14416 whole entry): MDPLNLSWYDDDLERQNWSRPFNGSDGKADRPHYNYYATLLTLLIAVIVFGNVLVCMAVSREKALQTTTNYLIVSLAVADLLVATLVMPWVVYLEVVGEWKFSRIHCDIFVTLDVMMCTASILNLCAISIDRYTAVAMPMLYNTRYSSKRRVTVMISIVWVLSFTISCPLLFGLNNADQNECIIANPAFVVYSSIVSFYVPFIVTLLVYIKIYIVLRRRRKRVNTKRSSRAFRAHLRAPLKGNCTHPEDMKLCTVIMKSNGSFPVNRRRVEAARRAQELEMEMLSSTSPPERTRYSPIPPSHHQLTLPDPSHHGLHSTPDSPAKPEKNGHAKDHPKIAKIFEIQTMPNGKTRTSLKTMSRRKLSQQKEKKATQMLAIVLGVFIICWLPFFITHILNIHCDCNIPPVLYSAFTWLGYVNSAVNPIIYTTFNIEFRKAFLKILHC
# 5-HT2A receptor, sequence (P28223 whole entry): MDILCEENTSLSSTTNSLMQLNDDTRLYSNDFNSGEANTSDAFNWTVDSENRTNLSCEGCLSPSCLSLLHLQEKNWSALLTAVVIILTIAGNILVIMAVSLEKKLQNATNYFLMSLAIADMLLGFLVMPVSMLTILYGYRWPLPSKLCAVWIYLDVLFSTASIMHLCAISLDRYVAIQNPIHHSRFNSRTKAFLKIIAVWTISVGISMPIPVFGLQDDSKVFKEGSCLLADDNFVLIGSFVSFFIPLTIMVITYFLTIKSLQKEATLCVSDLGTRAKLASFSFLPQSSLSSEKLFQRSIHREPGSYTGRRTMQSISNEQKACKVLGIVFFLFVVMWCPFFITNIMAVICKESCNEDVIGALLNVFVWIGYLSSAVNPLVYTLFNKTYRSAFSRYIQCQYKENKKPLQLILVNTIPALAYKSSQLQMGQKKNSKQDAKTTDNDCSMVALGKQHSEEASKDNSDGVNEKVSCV
# D(4) dopamine receptor (Homo sapiens), sequence (P21917 whole entry): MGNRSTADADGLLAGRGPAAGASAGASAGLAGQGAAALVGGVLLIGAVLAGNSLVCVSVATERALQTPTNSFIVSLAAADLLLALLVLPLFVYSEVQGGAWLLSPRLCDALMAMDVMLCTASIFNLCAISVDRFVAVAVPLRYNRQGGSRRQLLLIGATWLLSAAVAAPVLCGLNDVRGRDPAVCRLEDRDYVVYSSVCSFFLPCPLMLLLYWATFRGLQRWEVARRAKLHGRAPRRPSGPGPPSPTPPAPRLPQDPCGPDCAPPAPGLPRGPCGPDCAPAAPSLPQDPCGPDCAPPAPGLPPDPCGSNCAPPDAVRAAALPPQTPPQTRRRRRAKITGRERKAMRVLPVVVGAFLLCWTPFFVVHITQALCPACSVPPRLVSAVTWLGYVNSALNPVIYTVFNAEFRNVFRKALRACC
smiles,measurement,setting,value
O=C(NC[C@H](O)CO)[C@@H]1C[C@H](c2ccccc2)CCN1 (mixture of isomers),inhibition,[1],47.5%
same,inhibition,[2],9.4%
same,inhibition,[3],-9.3%
same,inhibition,[4],7.5%
same,inhibition,[5],-4.3%
same,"inhibition at 1.5 h, 10 µM",5-HT2B receptor,-7.2%
same,inhibition,[6],12.3%
same,inhibition,[7],-1.8%
same,inhibition,[8],-7.7%
same,inhibition,[9],-6.1%
same,inhibition,[10],13.4%
same,Ki,[11],2500 nM
same,inhibition at 10 µM,CYP1A2,11.8%
same,Kinetic_solubility,[12],> 100 µM
same,Papp,[13],0.04 ×10⁻⁶ cm/s
same,Papp,[14],1.3 ×10⁻⁶ cm/s
same,CL/F,[15],182 mL/min/kg
same,Vdss,[16],5.4 L/kg
same,Vdss,[17],70.6 L/kg
same,F,[18],36.3%
same,BPR,[19],0.07
same,BPR,[20],0.11
same,"Emax at 0.1 h, 0.001 µM",5-HT2A receptor,103%
same,Activity,Rattus norvegicus [21],77%
same,Activity,Rattus norvegicus [22],92%
